“And” between values parts separate entries of the source, which are not always exact repeats. Equal entries are not always repeated. “Also recorded” adds a separate entry of the source.
Experiments:
[1] = system: glucosylceramide synthase; details: cited from earlier work
[2] = system: CYP3A; details: no reference given; cited from earlier work
[3] = system: adults with GD3; assay: Brain volumetric MRI, tensor-based morphometry; assay type: in vivo, human
Summary of the method: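 MRI of brain and brainstem (at least T1 and T2) at baseline, Week 26 and Week 52 on 1.5 or 3 T scanners, read centrally by a reviewer blinded to patient and time point. FreeSurfer parcellation. Tensor-based morphometry: symmetric log-demons registration of baseline/follow-up pairs with a cross-correlation metric. The Jacobian determinant integrated over each region gives the rate of volume change.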

[4] = system: adults with GD3; assay: Trail Making Test; assay type: in vivo, human
Summary of the method: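 Neurocognition measured with the Trail Making Test: Part A (timed visual search and psychomotor speed) and Part B (set-shifting, executive component). Trail B minus Trail A time was derived to remove graphomotor and visual-scanning variance. Baseline versus Week 52 under oral test compound 15 mg once daily plus maintenance IV enzyme replacement.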

[5] = system: adults with GD3; assay: Safety and tolerability, LEAP trial; assay type: in vivo, human; details: 1 year, 11 patients
Summary of the method: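 Open-label, single-arm study at six centres: 11 adults with GD3 took oral test compound 15 mg once daily with maintenance IV imiglucerase every 2 weeks (stable doses 38.5–125 U/kg). Safety and tolerability were assessed over 52 weeks. No pre-specified statistical testing.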

[6] = system: adults with GD3; assay: Resting functional MRI connectivity; assay type: in vivo, human
Summary of the method: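 Resting-state BOLD fMRI at baseline, Week 26 and Week 52, analysed centrally and blinded. Regions of interest came from FreeSurfer segmentation masks, using parcellation of the baseline high-resolution 3D-T1 image. Full and partial connectivity were computed between resting-state networks 1, 2, 3, 6, 7 and 8 using published template maps.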

[7] = system: adults with GD3; assay: Horizontal and vertical saccadic eye movements; assay type: in vivo, human; details: after 1 year; horizontal or vertical velocity and amplitude
Summary of the method: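 Horizontal and vertical saccades recorded non-invasively and assessed by a central reader. Eye-position and target traces were filtered to give eye velocity. Saccades were detected by velocity criteria, and amplitude, duration and peak velocity were derived. Patients took oral test compound 15 mg once daily on top of maintenance IV enzyme replacement for 1 year.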

[8] = system: mouse models of neurological GD; details: cited from earlier work
[9] = system: adults with GD3; assay: Ataxia, Scale for Assessment and Rating of Ataxia; assay type: in vivo, human
[10] = system: adults with GD3; assay: Vineland Adaptive Behavior Scale II; assay type: in vivo, human; details: over 1 year of venglustat treatment
[11] = system: monosialodihexosylganglioside; assay: Monosialodihexosylganglioside in CSF; assay type: in vivo, human; details: Weeks 4, 26 and 52; measurable at baseline in eight of 11 patients
Summary of the method: (§1)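 Exploratory CSF biomarkers quantified in CSF taken by lumbar puncture at baseline and Weeks 1, 4, 26 and 52. Adults with GD3 received oral test compound 15 mg once daily plus maintenance IV enzyme replacement for 52 weeks.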

[12] = system: adults with GD3; assay: Systemic manifestations of GD; assay type: in vivo, human
Summary of the method: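 Haemoglobin, platelet count, and liver and spleen volumes assessed per standard clinical practice over 1 year of daily oral test compound 15 mg plus maintenance IV enzyme replacement. Bone mineral density measured by DXA; bone marrow burden scored from lumbar spine and femur MRI. Lung function followed ATS standards: spirometry (FVC, FEV₁), total lung capacity and carbon monoxide diffusing capacity.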

[13] = Venglustat CSF pharmacokinetics, LEAP trial; assay type: in vivo, human; details: for CSF venglustat concentration, mean (SD): 10 patients (Patient 9 excluded); for CSF venglustat concentration, Patient 9: single patient with low exposure
Summary of the method: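 CSF for drug levels collected pre-dose on Day 1 and 2–4 h post-dose at Weeks 4, 26 and 52 (reported as ~4 h), while on oral test compound 15 mg once daily. Concentrations summarised descriptively, with one patient excluded from summary statistics. Values below LLOQ entered as 0.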

[14] = system: plasma glucosylceramide; details: cited from earlier work
[15] = system: ceramide; assay: Ceramide in CSF; assay type: in vivo, human; details: baseline and throughout the study
Summary of the method: as §1

[16] = Venglustat plasma pharmacokinetics, LEAP trial; assay type: in vivo, human; details: for plasma venglustat concentration, mean (SD): 10 patients (Patient 9 excluded); for plasma venglustat concentration, Patient 9: single patient with low exposure
Summary of the method: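 Plasma sampled on Day 1 pre-dose and at 1, 2, 4, 8 and 24 h. Further samples taken 2–4 h post-dose at Weeks 4, 26 and 52, and pre-dose at Weeks 12 and 39. Oral test compound 15 mg once daily. […] Values below LLOQ entered as 0.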

[17] = after 1 year, patient with low venglustat exposure
[18] = venglustat in combination with imiglucerase
[19] = Week 4, ~4 h post-dose, 15 mg once daily
[20] = Week 26, ~4 h post-dose, 15 mg once daily
[21] = Week 52, ~4 h post-dose, 15 mg once daily

CC(C)(NC(=O)O[C@@H]1CN2CCC1CC2)c1csc(-c2ccc(F)cc2)n1 [Venglustat]
inhibition of glucosylceramide formation [1]: potent and specific inhibitor
metabolism by CYP3A [2]: principally metabolized by the CYP3A cytochrome complex
ventricular volume increase, Patient 9 [3, 17]: 9.6%
whole brain volume reduction, Patient 9 [3, 17]: 1.57%
change in whole brain volume, Patient 9 ([3]; after 1 year, patient with low-to-undetectable venglustat exposure, baseline 882 951 mm^3): −13894.8 mm^3
MRI whole brain volume, Percentage change ([3]; individual patients, baseline to Week 52): −0.52% and 0.38% and 0.11% and −1.57% and −0.22% and −0.23% and 0.025% and 0.48% and 0.21%
regional brain volume change (mean atrophy ± SD), left cuneus ([3]; vMRI Group A, Week 52): 37.2 ± 46.2
regional brain volume change (mean atrophy ± SD), left entorhinal ([3]; vMRI Group A, Week 52): 34.5 ± 32.1
regional brain volume change (mean atrophy ± SD), left lingual ([3]; vMRI Group A, Week 52): 50.1 ± 80.0
regional brain volume change (mean atrophy ± SD), left pericalcarine ([3]; vMRI Group A, Week 52): 18.5 ± 22.0
regional brain volume change (mean atrophy ± SD), left putamen ([3]; vMRI Group A, Week 52): 94.7 ± 78.7
regional brain volume change (mean atrophy ± SD), right accumbens area ([3]; vMRI Group A, Week 52): 12.9 ± 9.6
regional brain volume change (mean atrophy ± SD), right amygdala ([3]; vMRI Group A, Week 52): 60.8 ± 74.9
regional brain volume change (mean atrophy ± SD), right postcentral ([3]; vMRI Group A, Week 52): 91.7 ± 100.0
regional brain volume change (mean atrophy ± SD), right putamen ([3]; vMRI Group A, Week 52): 97.8 ± 100.8
ventricle volume change (mean ± SD) ([3]; vMRI Group A, Week 52): −438 ± 696.9
time to complete TMT Trail A at Week 52, mean (SD) ([4]; baseline 54.4 (47.5) s): 53.5 (43.1) s
time to complete Trail B minus Trail A at Week 52, mean ([4]; baseline 99.3 s): 61.7 s
time to complete TMT Trail B at Week 52, mean (SD) ([4]; baseline 153.6 (149.4)): 115.3 (76.8) seconds
patients with reduction in Trail B minus Trail A time ([4]; baseline to Week 52): 7 of 11
time to complete TMT Trail A, mean change ([4]; baseline to Week 52, 95% CI: −21.0 to 19.4): -0.8 s
time to complete Trail B minus Trail A, mean change ([4]; baseline to Week 52, 95% CI: −88.1 to 13.0): -37.5 s
time to complete TMT Trail B, mean change ([4]; baseline to Week 52, 95% CI: −104.8 to 28.1): -38.4 s
patients with reduction in TMT Trail B time ([4]; baseline to Week 52, marked reduction): 8 of 11
patients with reduction in TMT Trail A time ([4]; baseline to Week 52, minor reduction): 5 of 11
adverse event: acne [5]: two events in two patients
adverse event: back pain [5]: nine events in five patients
adverse event: diarrhoea [5]: two events in two patients
adverse event: headache [5]: ten events in six patients
adverse event: upper respiratory tract infection [5]: two events in two patients
adverse event: vomiting [5]: two events in two patients
severity of most adverse events [5]: mild or moderate, transient
deaths and serious adverse events ([5]; venglustat 15 mg once daily in combination with imiglucerase): no deaths, serious adverse events; also recorded: no deaths or serious adverse events
discontinuation of study treatment [5, 18]: no patient discontinued
patients with at least one adverse event [5, 18]: 11
functional connectivity relative to baseline ([6]; Weeks 26 and 52, patients with venglustat exposure (fMRI Group A)): stronger connectivity
maximal increased correlation coefficient ([6]; fMRI Group A (nine patients)): 0.19 ± 0.16
treatment effect on saccadic eye movements [7]: no clear evidence of a treatment effect
glycolipid accumulation in liver and brain [8]: reduced accumulation of gluco-series glycolipids in the liver and brain
median survival of treated mice ([8]; increased from 45 days): 60 days
increase in median survival ([8]; treated mice): 30%
total modified SARA score at Week 52, mean ([9]; 11 patients, baseline mean 2.68, scale 0–32): 1.55
total modified SARA score, mean change from baseline ([9]; Week 52, 95% CI: −2.06 to −0.21): −1.14 points
patients with slightly improved total modified SARA score ([9]; baseline to Week 52, 11 patients): nine patients; also recorded: nine of 11
Vineland II domain scores over time [10]: deteriorated in all domains; also recorded: All domains decreased in normative score
monosialodihexosylganglioside in CSF on treatment [11]: undetectable in all CSF samples
lumbar spine bone mineral density category ([12]; after 1 year, seven patients with data): five patients remained in the same bone density category
interstitial lung disease ([12]; after 1 year, seven patients with detectable disease at baseline): four improved
bone marrow burden scores ([12]; during 1 year of treatment, 11 patients): remained in the same severity category in 10 patients
haemoglobin concentrations, platelet counts, spleen and liver volumes ([12]; throughout 1 year, reference range for healthy persons): remained in this range
CSF venglustat concentration, mean (SD) [13, 19]: 6.63 (2.42) ng/ml
CSF venglustat concentration, Patient 9 ([13]; Week 4): 3.05 ng/mL
CSF venglustat concentration, mean (SD) [13, 20]: 6.77 (1.96) ng/ml
CSF venglustat concentration, Patient 9 ([13]; Week 26): 1.77 ng/mL
CSF venglustat concentration, mean (SD) [13, 21]: 6.14 (3.44) ng/ml
CSF venglustat concentration, Patient 9 ([13]; Week 52): undetectable
steady state reached (CSF) ([13]; mean CSF concentrations, Patient 9 excluded, 15 mg once daily): ≤ 4 Week
crossing of the blood–brain barrier ([13]; venglustat detectable in CSF 4 h post dose over 1 year (excluding Patient 9)): crossed the blood–brain barrier
mean plasma glucosylceramide reduction from baseline ([14]; 15 mg once daily, Day 15, healthy volunteers): 74.6%
safety and tolerability in healthy volunteers ([14]; once-daily dosing of up to 15 mg): favourable safety and tolerability profile
Emax (plasma glucosylceramide reduction) ([14]; pharmacokinetic-pharmacodynamic modelling after repeated dosing): 80%
ceramide concentrations in CSF [15]: within reference ranges
accumulation in plasma after once-daily dosing versus Day 1 ([16]; 4 h post-dose plasma concentrations, 15 mg once daily): ~2 fold
plasma venglustat concentration, mean (SD) ([16]; Day 1, ~4 h post-dose, 15 mg once daily): 48 (17.5) ng/ml
plasma venglustat concentration, mean (SD) [16, 19]: 116 (48.1) ng/ml
plasma venglustat concentration, Patient 9 ([16]; Week 4): 102 ng/mL
plasma venglustat concentration, mean (SD) [16, 20]: 120 (40.1) ng/ml
plasma venglustat concentration, Patient 9 ([16]; Week 26): 53.3 ng/mL
plasma venglustat concentration, mean (SD) [16, 21]: 114 (65.8) ng/ml
plasma venglustat concentration, Patient 9 ([16]; Week 52): undetectable
AUC(0-t) ([16]; human, plasma, po, 15 mg): 851 ng·h/mL
Cmax ([16]; human, plasma, po, 15 mg): 58.1 ng/mL
Tmax ([16]; human, plasma, po, 15 mg): 2 h
steady state reached (plasma) ([16]; mean plasma concentrations, Patient 9 excluded, 15 mg once daily): ≤ 4 Week

— publication PMC9924909 (Brain, 2022)
